Reference: ChEMBL document CHEMBL2029228, “Antimalarial activity of 9a-N substituted 15-membered azalides with improved in vitro and in vivo activity over azithromycin” (J Med Chem, 2012)
Calls of active or inactive are those of the source. The calls are words filed in the database; no cut-off is given here.

Experiments:
[1] = test system: Plasmodium berghei; test: Antimalarial activity against Plasmodium berghei KBG173 infected in mouse assessed as cured mouse at 5 mg/kg, iv BID administered on day 3, 4 and 5 post infection measured up to day 31; format: functional, organism-based; set-up: dose 5 mg/kg
Method in brief: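 Male mice (24–30 g) inoculated intraperitoneally with 5 × 10⁶ P. berghei KBG-173-infected erythrocytes; parasitemia about 1.0–3.7% by day 3. Dosing twice daily on days 3–5 postinfection. Blood smears negative on day 31 counted as cured, scored as cured/total mice (5 per dose). Mice losing ≥20% body weight sacrificed.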

[2] = test system: HepG2; test: Cytotoxicity against human HepG2 cells after 24 hrs by MTS assay; format: cell-based; settings: HepG2, 24 h
Method in brief: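 HepG2 cells kept in RPMI 1640 with 10% FBS plus antibiotics at 37 °C, 5% CO₂. 50 000 cells per well exposed to 10 two-fold serial dilutions for 24 h. MTS reagent then added for 2 h more, absorbance read at 490 nm, IC50 derived.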

[3] = test system: Plasmodium falciparum; test: Antimalarial activity against mefloquine-resistant Plasmodium falciparum TM91C235 assessed as [3H]hypoxanthine incorporation after 48 hrs; format: functional, organism-based
Method in brief: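 Tritiated hypoxanthine incorporation assay (Desjardins method, Milhous modification) with 48 h drug exposure. Uses P. falciparum clone TM91C235 (Southeast Asian, mefloquine-resistant). Compounds 2-fold diluted over 11 concentrations. IC50 derived by nonlinear logistic dose-response fitting, averaged where multiple runs were done.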

[4] = Aqueous solubility of the compound; format: physicochemical; settings: buffer

CC[C@H]1OC(=O)[C@H](C)[C@@H](O[C@H]2C[C@@](C)(OC)[C@@H](O)[C@H](C)O2)[C@H](C)[C@@H](O[C@@H]2O[C@H](C)C[C@H](N(C)C)[C@H]2O)[C@](C)(O)C[C@@H](C)CN(CCCNCc2ccnc3ccccc23)[C@H](C)[C@@H](O)[C@]1(C)O
Activity [1]: inactive

CC[C@H]1OC(=O)[C@H](C)[C@@H](O[C@H]2C[C@@](C)(OC)[C@@H](O)[C@H](C)O2)[C@H](C)[C@@H](O[C@@H]2O[C@H](C)C[C@H](N(C)C)[C@H]2O)[C@](C)(O)C[C@@H](C)CN(CCCNc2ccnc3ccccc23)[C@H](C)[C@@H](O)[C@]1(C)O
Activity [1]: inactive

CC[C@H]1OC(=O)[C@H](C)[C@@H](O[C@H]2C[C@@](C)(OC)[C@@H](O)[C@H](C)O2)[C@H](C)[C@@H](O[C@@H]2O[C@H](C)C[C@H](N(C)C)[C@H]2O)[C@](C)(O)C[C@@H](C)CN(CCCNC(=O)CCc2ccccc2)[C@H](C)[C@@H](O)[C@]1(C)O
Activity [1]: inactive

CC[C@H]1OC(=O)[C@H](C)[C@@H](O)[C@H](C)[C@@H](O[C@@H]2O[C@H](C)C[C@H](N(C)C)[C@H]2O)[C@](C)(O)C[C@@H](C)CN(CCCNCc2ccnc3ccccc23)[C@H](C)[C@@H](O)[C@]1(C)O
IC50 [2]: > 50 µM | IC50 [3]: 0.264 µM

CC[C@H]1OC(=O)[C@H](C)[C@@H](O[C@H]2C[C@@](C)(OC)[C@@H](O)[C@H](C)O2)[C@H](C)[C@@H](O[C@@H]2O[C@H](C)C[C@H](N(C)C)[C@H]2O)[C@](C)(O)C[C@@H](C)CN(CCCNC(=O)CCCc2ccccc2)[C@H](C)[C@@H](O)[C@]1(C)O
IC50 [2]: > 50 µM | IC50 [3]: 0.085 µM

CC[C@H]1OC(=O)[C@H](C)[C@@H](O)[C@H](C)[C@@H](O)[C@](C)(O)C[C@@H](C)CN(CCCNCc2ccc3ccccc3n2)[C@H](C)[C@@H](O)[C@]1(C)O
IC50 [2]: > 50 µM | IC50 [3]: 1.97 µM

CC(=O)O.CC[C@H]1OC(=O)[C@H](C)[C@@H](O[C@H]2C[C@@](C)(OC)[C@@H](O)[C@H](C)O2)[C@H](C)[C@@H](O[C@@H]2O[C@H](C)C[C@H](N(C)C)[C@H]2O)[C@](C)(O)C[C@@H](C)CN(CCCNc2ccnc3cc(Cl)ccc23)[C@H](C)[C@@H](O)[C@]1(C)O
solubility [4]: >= 10 mg kg-1

CC[C@H]1OC(=O)[C@H](C)[C@@H](O[C@H]2C[C@@](C)(OC)[C@@H](O)[C@H](C)O2)[C@H](C)[C@@H](O[C@@H]2O[C@H](C)C[C@H](N(C)C)[C@H]2O)[C@](C)(O)C[C@@H](C)CN(CCCNCCCCc2ccccc2)[C@H](C)[C@@H](O)[C@]1(C)O
IC50 [2]: 16 µM | IC50 [3]: 0.051 µM

CC[C@H]1OC(=O)[C@H](C)[C@@H](O[C@H]2C[C@@](C)(OC)[C@@H](O)[C@H](C)O2)[C@H](C)[C@@H](O[C@@H]2O[C@H](C)C[C@H](N(C)C)[C@H]2O)[C@](C)(O)C[C@@H](C)CN(CCCNCCCc2ccccc2)[C@H](C)[C@@H](O)[C@]1(C)O
IC50 [2]: 40 µM | IC50 [3]: 0.106 µM

CC(=O)O.CC[C@H]1OC(=O)[C@H](C)[C@@H](O[C@H]2C[C@@](C)(OC)[C@@H](O)[C@H](C)O2)[C@H](C)[C@@H](O[C@@H]2O[C@H](C)C[C@H](N(C)C)[C@H]2O)[C@](C)(O)C[C@@H](C)CN(CCC(=O)N[C@H](C)c2cccc3ccccc23)[C@H](C)[C@@H](O)[C@]1(C)O
solubility [4]: >= 10 mg kg-1

CC[C@H]1OC(=O)[C@H](C)[C@@H](O[C@H]2C[C@@](C)(OC)[C@@H](O)[C@H](C)O2)[C@H](C)[C@@H](O[C@@H]2O[C@H](C)C[C@H](N(C)C)[C@H]2O)[C@](C)(O)C[C@@H](C)CN(CCCNCc2ccccc2)[C@H](C)[C@@H](O)[C@]1(C)O
IC50 [2]: > 50 µM | IC50 [3]: 0.104 µM

CC(=O)O.CC[C@H]1OC(=O)[C@H](C)[C@@H](O[C@H]2C[C@@](C)(OC)[C@@H](O)[C@H](C)O2)[C@H](C)[C@@H](O[C@@H]2O[C@H](C)C[C@H](N(C)C)[C@H]2O)[C@](C)(O)C[C@@H](C)CN(CCCNc2ccnc3ccccc23)[C@H](C)[C@@H](O)[C@]1(C)O
solubility [4]: >= 10 mg kg-1

CC[C@H]1OC(=O)[C@H](C)[C@@H](O[C@H]2C[C@@](C)(OC)[C@@H](O)[C@H](C)O2)[C@H](C)[C@@H](O[C@@H]2O[C@H](C)C[C@H](N(C)C)[C@H]2O)[C@](C)(O)C[C@@H](C)CN(CCCNCc2cccc3ccccc23)[C@H](C)[C@@H](O)[C@]1(C)O
IC50 [2]: 10 µM | IC50 [3]: 0.025 µM

CC(=O)O.CC[C@H]1OC(=O)[C@H](C)[C@@H](O[C@H]2C[C@@](C)(OC)[C@@H](O)[C@H](C)O2)[C@H](C)[C@@H](O[C@@H]2O[C@H](C)C[C@H](N(C)C)[C@H]2O)[C@](C)(O)C[C@@H](C)CN(CCCNCc2ccnc3ccccc23)[C@H](C)[C@@H](O)[C@]1(C)O
solubility [4]: >= 10 mg kg-1

CC[C@H]1OC(=O)[C@H](C)[C@@H](O)[C@H](C)[C@@H](O)[C@](C)(O)C[C@@H](C)CN(CCCNCc2cnc3ccccc3c2)[C@H](C)[C@@H](O)[C@]1(C)O
IC50 [2]: > 50 µM | IC50 [3]: 1.89 µM

CC[C@H]1OC(=O)[C@H](C)[C@@H](O[C@H]2C[C@@](C)(OC)[C@@H](O)[C@H](C)O2)[C@H](C)[C@@H](O[C@@H]2O[C@H](C)C[C@H](N(C)C)[C@H]2O)[C@](C)(O)C[C@@H](C)CN(CCCNCc2ccc3ccccc3n2)[C@H](C)[C@@H](O)[C@]1(C)O
IC50 [2]: 28 µM | IC50 [3]: 0.062 µM

CC[C@H]1OC(=O)[C@H](C)[C@@H](O[C@H]2C[C@@](C)(OC)[C@@H](O)[C@H](C)O2)[C@H](C)[C@@H](O[C@@H]2O[C@H](C)C[C@H](N(C)C)[C@H]2O)[C@](C)(O)C[C@@H](C)CN(CCC(=O)NCCCc2ccccc2)[C@H](C)[C@@H](O)[C@]1(C)O
IC50 [2]: 40 µM | IC50 [3]: 0.089 µM

CC[C@H]1OC(=O)[C@H](C)[C@@H](O[C@H]2C[C@@](C)(OC)[C@@H](O)[C@H](C)O2)[C@H](C)[C@@H](O[C@@H]2O[C@H](C)C[C@H](N(C)C)[C@H]2O)[C@](C)(O)C[C@@H](C)CN(CCCNCc2cccnc2)[C@H](C)[C@@H](O)[C@]1(C)O
IC50 [2]: > 50 µM | IC50 [3]: 0.391 µM

CC[C@H]1OC(=O)[C@H](C)[C@@H](O[C@H]2C[C@@](C)(OC)[C@@H](O)[C@H](C)O2)[C@H](C)[C@@H](O[C@@H]2O[C@H](C)C[C@H](N(C)C)[C@H]2O)[C@](C)(O)C[C@@H](C)CN(CCCNc2ncnc3[nH]cnc23)[C@H](C)[C@@H](O)[C@]1(C)O
IC50 [2]: > 50 µM | IC50 [3]: > 6.4 µM

CC[C@H]1OC(=O)[C@H](C)[C@@H](O[C@H]2C[C@@](C)(OC)[C@@H](O)[C@H](C)O2)[C@H](C)[C@@H](O[C@@H]2O[C@H](C)C[C@H](N(C)C)[C@H]2O)[C@](C)(O)C[C@@H](C)CN(CCCNC(=O)Cc2ccccc2)[C@H](C)[C@@H](O)[C@]1(C)O
IC50 [2]: > 50 µM | IC50 [3]: 0.233 µM

CCOc1ccc2ccccc2c1CNCCCN1C[C@H](C)C[C@@](C)(O)[C@H](O[C@@H]2O[C@H](C)C[C@H](N(C)C)[C@H]2O)[C@@H](C)[C@H](O[C@H]2C[C@@](C)(OC)[C@@H](O)[C@H](C)O2)[C@@H](C)C(=O)O[C@H](CC)[C@@](C)(O)[C@H](O)[C@H]1C
IC50 [2]: 7 µM | IC50 [3]: 0.026 µM

CC[C@H]1OC(=O)[C@H](C)[C@@H](O[C@H]2C[C@@](C)(OC)[C@@H](O)[C@H](C)O2)[C@H](C)[C@@H](O[C@@H]2O[C@H](C)C[C@H](N(C)C)[C@H]2O)[C@](C)(O)C[C@@H](C)CN(CCC(=O)N[C@H](C)c2cccc3ccccc23)[C@H](C)[C@@H](O)[C@]1(C)O
Activity [1]: inactive
